# Published values from different studies.
# Lines come from different studies, so protocols differ.
# LRRK2: Leucine-rich repeat serine/threonine-protein kinase 2 (LRRK2, Homo sapiens, UniProt Q5S007)
# LRRK2 G2019S: Leucine-rich repeat serine/threonine-protein kinase 2 (LRRK2, Homo sapiens, UniProt Q5S007, G2019S)
Structure (SMILES),target,test,conditions,endpoint,result
CNS(=O)(=O)c1ccc(Nc2ncc(C(F)(F)F)c(N3CCC[C@](C)(O)C3)n2)c(C)c1,LRRK2,"binding, competition with immobilised ligand",1 µM,remaining binding,12%
Cc1ccc(NC(=O)c2ccnc(C(F)(F)F)c2)cc1-c1cc(OCCO)nc(N2CCOCC2)c1,LRRK2,binding,1 µM,remaining binding,100%
C[C@]1(O)CCCN(c2nc(Nc3ccc(S(=O)(=O)N[C@H]4CC[C@H](CN5CCN(c6ccc(C7CCC(=O)NC7=O)cc6F)CC5)CC4)cc3Cl)ncc2C(F)(F)F)C1 (stereo partly drawn),LRRK2,"binding, competition with immobilised ligand",1 µM,remaining binding,21%
C1=C/COCc2cc(ccc2OCCN2CCCC2)Nc2nccc(n2)-c2cccc(c2)COC/1,LRRK2 G2019S,binding,0.1 µM,remaining binding,100%
CN1CCN(C(=O)c2ccc(NC(=O)Nc3ccc(N(C)c4ccnc(Nc5ccc(CS(C)(=O)=O)cc5)n4)cc3)cc2)CC1,LRRK2 G2019S,binding,1 µM,remaining binding,71%
CCCCC(=O)Nc1ccc(-c2ccc3ncn(CCC)c(=O)c3c2)cn1,LRRK2,"binding, competition with immobilised ligand",0.5 µM,remaining binding,100%
C[C@]1(O)CCCN(c2nc(Nc3ccc(S(=O)(=O)N[C@H]4CC[C@H](CN5CCN(c6ccc(C7CCC(=O)NC7=O)cc6F)CC5)CC4)cc3F)ncc2C(F)(F)F)C1 (stereo partly drawn),LRRK2 G2019S,"binding, competition with immobilised ligand",1 µM,remaining binding,39%
C=CC(=O)N1CCC[C@@H](n2nc(-c3ccc(Oc4ccccc4)cc3)c3c(N)ncnc32)C1,LRRK2 G2019S,"enzyme activity, inhibitor",1 µM,inhibition,23%
CC(C)S(=O)(=O)c1ccc2nccc(Nc3ccc4sc(C5CCCC5)nc4c3)c2c1,LRRK2,"enzyme activity, inhibitor",1 µM,activity vs control,120%
C#Cc1cc(-c2cc(Nc3nc(N[C@@H](C)c4ccc(F)cn4)ncc3Cl)n[nH]2)ccc1C=O,LRRK2 G2019S,"enzyme activity, inhibitor",0.2 µM,inhibition,23%
Cc1cc(S(=O)(=O)N[C@H]2CC[C@H](CN3CCN(c4ccc(C5CCC(=O)NC5=O)cc4F)CC3)CC2)ccc1Nc1ncc(C(F)(F)F)c(N2CCC[C@](C)(O)C2)n1 (stereo partly drawn),LRRK2,"binding, competition with immobilised ligand",1 µM,remaining binding,6.6%
COc1ccc2[nH]c3c4[nH]c5ccc(OC)cc5c4c4c(c3c2c1)C(=O)NC4=O,LRRK2 G2019S,binding,1 µM,remaining binding,2.6%
